Measured values from ChEMBL document CHEMBL3860021, “Screening and Design of Inhibitor Scaffolds for the Antibiotic Resistance Oxacillinase-48 (OXA-48) through Surface Plasmon Resonance Screening” (J Med Chem, 2016).
Activity calls are given as the source filed them. The calls are words filed in the database; no cut-off is given here.

Columns and labels:
[1] = target: T1, Beta-lactamase OXA-48 (Klebsiella pneumoniae, UniProt Q6XEC0); assay: Inhibition of native signal containing Klebsiella pneumoniae OXA-48 using nitrocefin substrate pre-incubated for 5 mins before substrate addition
[2] = target: T1, Beta-lactamase OXA-48; assay: Binding affinity to native signal deficient and TEV cleavage site containing His-tagged Klebsiella pneumoniae OXA-48 expressed in Escherichia coli assessed as dissociation constant by SPR assay
[3] = Inhibition of beta-lactamase VIM-2 (unknown origin)
[4] = target: T1, Beta-lactamase OXA-48; assay: Binding affinity to native signal deficient and TEV cleavage site containing His-tagged Klebsiella pneumoniae OXA-48 expressed in Escherichia coli assessed as dissociation rate constant by SPR assay
Outline: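 tOXA-48 (E. coli BL21 Star (DE3) pRARE, His tag removed by TEV, cation-exchange polished) amine-coupled to CM5 chip (~5000 RU, from 25 µg/mL in 10 mM MES pH 5.5). Fragments 2-fold series 118-900 µM (or 1.8-900 µM), double-referenced, steady-state fit. Meropenem 62.5 nM-32 µM, 1:1 kinetic fit.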

[5] = target: Beta-lactamase OXA-48 (Klebsiella pneumoniae) (UniProt Q6XEC0); assay: Binding affinity to native signal deficient and TEV cleavage site containing His-tagged Klebsiella pneumoniae OXA-48 expressed in Escherichia coli assessed as association rate constant by SPR assay
Outline: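 SPR with tOXA-48 amine-coupled to a CM5 chip (~5000 RU, immobilised from 10 mM MES pH 5.5). Meropenem was injected as a 2-fold series, 62.5 nM-32 µM, at 30 µL/min, with 60 s contact and 240 s dissociation. Sensorgrams were double-referenced and fitted to a 1:1 kinetic model.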

[6] = target: Beta-lactamase OXA-48 (Klebsiella pneumoniae) (UniProt Q6XEC0); assay: Inhibition of native signal containing Klebsiella pneumoniae OXA-48 at 1.5 uM using nitrocefin substrate pre-incubated for 5 mins before substrate addition
Outline: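 Avibactam dilution series (50 nM–20 µM) was preincubated about 5 min with 100 pM nOXA-48, then started with 25 µM nitrocefin. Buffer was phosphate pH 7.0 with 50 mM NaHCO3 and 0.2 mg/ml BSA, at 25 °C. Competition read-out from initial hydrolysis rates.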

[7] = substrate: O=C(Cc1cccs1)N[C@@H]1C(=O)N2C(C(=O)O)=C(/C=C/c3ccc([N+](=O)[O-])cc3[N+](=O)[O-])CS[C@H]12; assay: Activity of native signal deficient and TEV cleavage site containing His-tagged Klebsiella pneumoniae OXA-48 expressed in Escherichia coli by Michaelis-Menten kinetics assay
Outline: (§1)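 His-tag-removed tOXA-48 from E. coli BL21 Star (DE3) pRARE, purified by HisTrap, TEV cleavage and cation exchange. Hydrolysis of nitrocefin (10-300 µM) was read at 482 nm with 1 nM enzyme. Buffer was 100 mM phosphate pH 7.0, 50 mM NaHCO3, 0.2 mg/ml BSA at 25 °C. Enzyme-started; linear-phase rates were fitted to Michaelis-Menten.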

[8] = substrate: C[C@@H](O)[C@H]1C(=O)N2C(C(=O)O)=C(SCCNC=N)C[C@H]12; assay: (§2) Activity of native signal containing Klebsiella pneumoniae OXA-48 assessed as ratio of Kcat to Km by Michaelis-Menten kinetics assay
Outline: (§3)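 Steady-state kinetics of nOXA-48 at 25 °C in 100 mM sodium phosphate pH 7.0, 50 mM NaHCO3, 0.2 mg/ml BSA. Substrates were ampicillin, benzylpenicillin, cefepime, CENTA, meropenem, imipenem and nitrocefin, each over its own concentration range, with 100 pM–140 nM enzyme. Reactions were enzyme-started and followed spectrophotometrically. Velocities came from the linear phase, fitted to Michaelis-Menten.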

[9] = substrate: CC1(C)S[C@@H]2[C@H](NC(=O)[C@H](N)c3ccccc3)C(=O)N2[C@H]1C(=O)O; assay: as §2; outline: as §3
[10] = substrate: O=C(Cc1cccs1)N[C@@H]1C(=O)N2C(C(=O)O)=C(/C=C/c3ccc([N+](=O)[O-])cc3[N+](=O)[O-])CS[C@H]12; assay: as §2; outline: as §3
[11] = substrate: O=C(Cc1cccs1)N[C@@H]1C(=O)N2C(C(=O)O)=C(CSc3ccc([N+](=O)[O-])c(C(=O)O)c3)CS[C@H]12; assay: as §2; outline: as §3
[12] = substrate: C[C@@H](O)[C@H]1C(=O)N2C(C(=O)O)=C(S[C@@H]3CN[C@H](C(=O)N(C)C)C3)[C@H](C)[C@H]12; assay: as §2; outline: as §3
[13] = substrate: CC1(C)S[C@@H]2[C@H](NC(=O)Cc3ccccc3)C(=O)N2[C@H]1C(=O)O; assay: as §2; outline: as §3
[14] = substrate: CO/N=C(\C(=O)N[C@@H]1C(=O)N2C(C(=O)[O-])=C(C[N+]3(C)CCCC3)CS[C@H]12)c1csc(N)n1; assay: as §2; outline: as §3
[15] = substrate: C[C@@H](O)[C@H]1C(=O)N2C(C(=O)O)=C(SCCNC=N)C[C@H]12; assay: (§4) Activity of native signal containing Klebsiella pneumoniae OXA-48 by Michaelis-Menten kinetics assay; outline: as §3
[16] = substrate: CC1(C)S[C@@H]2[C@H](NC(=O)[C@H](N)c3ccccc3)C(=O)N2[C@H]1C(=O)O; assay: as §4; outline: as §3
[17] = substrate: O=C(Cc1cccs1)N[C@@H]1C(=O)N2C(C(=O)O)=C(/C=C/c3ccc([N+](=O)[O-])cc3[N+](=O)[O-])CS[C@H]12; assay: as §4; outline: as §3
[18] = substrate: O=C(Cc1cccs1)N[C@@H]1C(=O)N2C(C(=O)O)=C(CSc3ccc([N+](=O)[O-])c(C(=O)O)c3)CS[C@H]12; assay: as §4; outline: as §3
[19] = substrate: C[C@@H](O)[C@H]1C(=O)N2C(C(=O)O)=C(S[C@@H]3CN[C@H](C(=O)N(C)C)C3)[C@H](C)[C@H]12; assay: as §4; outline: as §3
[20] = substrate: CC1(C)S[C@@H]2[C@H](NC(=O)Cc3ccccc3)C(=O)N2[C@H]1C(=O)O; assay: as §4; outline: as §3
[21] = substrate: CO/N=C(\C(=O)N[C@@H]1C(=O)N2C(C(=O)[O-])=C(C[N+]3(C)CCCC3)CS[C@H]12)c1csc(N)n1; assay: as §4; outline: as §3
[22] = substrate: O=C(Cc1cccs1)N[C@@H]1C(=O)N2C(C(=O)O)=C(/C=C/c3ccc([N+](=O)[O-])cc3[N+](=O)[O-])CS[C@H]12; assay: Activity of native signal deficient and TEV cleavage site containing His-tagged Klebsiella pneumoniae OXA-48 expressed in Escherichia coli assessed as ratio of Kcat to Km by Michaelis-Menten kinetics assay; outline: as §1

Question: What does the source list for `O=C(O)c1cc(-c2ccncc2)cc(-c2ccncc2)c1`?
Answer: IC50 [1]: 18 µM; Kd [2]: 50 µM; inhibition [3]: Active

Question: Which IC50 [1] does the source give for `O=C(O)CCCc1c[nH]c2ccccc12` here?
Answer: 480 µM

Question: What about the Kd [2] of the same molecule?
Answer: 430 µM

Question: Which IC50 [1] does the source give for `O=C(O)c1cccc(C#Cc2ccccc2)c1` here?
Answer: 480 µM

Question: With `Nc1cccnc1-c1cccc(C(=O)O)c1` as the molecule, how does the IC50 [1] read?
Answer: 180 µM

Question: And the Kd [2]?
Answer: 330 µM

Question: With `O=C(O)CSc1ccnc2cc(Cl)ccc12` as the molecule, how does the IC50 [1] read?
Answer: 220 µM

Question: Which IC50 [1] does the source give for `O=C(O)c1cccc(-c2cccnc2)c1` here?
Answer: 240 µM

Question: And the Kd [2]?
Answer: 280 µM

Question: What does the source list for `Cc1cc2ccc(C(=O)O)cc2cn1`?
Answer: IC50 [1]: 1020 µM; Kd [2]: 700 µM

Question: For `c1ccc(-c2ccncc2)cc1`, which IC50 [1] is on record?
Answer: > 2000 µM

Question: And the Kd [2]?
Answer: > 1000 µM

Question: With `CC(=O)c1cccc(-c2ccncc2)c1` as the molecule, how does the IC50 [1] read?
Answer: > 2000 µM

Question: What about the Kd [2] of the same molecule?
Answer: > 1000 µM

Question: Which IC50 [1] does the source give for `O=C(O)c1ccccn1` [2-PICOLINIC ACID] here?
Answer: > 2000 µM

Question: And the Kd [2]?
Answer: > 1000 µM

Question: Which IC50 [1] does the source give for `O=C(O)c1ccc2[nH]ccc2c1` here?
Answer: 1390 µM

Question: What about the Kd [2] of the same molecule?
Answer: 1380 µM

Question: For `O=C(O)c1cccc(-c2nccs2)c1`, which IC50 [1] is on record?
Answer: 250 µM

Question: And the Kd [2]?
Answer: 310 µM

Question: Which results are given for `O=C(O)c1ccc(Oc2ccccc2)cc1`?
Answer: IC50 [1]: 870 µM; Kd [2]: 660 µM

Question: What does the source list for `C[C@@H](O)[C@H]1C(=O)N2C(C(=O)O)=C(S[C@@H]3CN[C@H](C(=O)N(C)C)C3)[C@H](C)[C@H]12` [MEROPENEM]?
Answer: koff [4]: 0.3463 s⁻¹; Kd [2]: 0.85 µM; Ka [5]: 4 ×10⁴ /M/s

Question: With `O=C(O)c1cccc(-c2ccncc2)c1` as the molecule, how does the IC50 [1] read?
Answer: 250 µM

Question: And the Kd [2]?
Answer: 280 µM

Question: Which results are given for `O=C(O)c1ccc2ccncc2c1`?
Answer: IC50 [1]: 2200 µM; Kd [2]: 1180 µM

Question: Which inhibition [6] does the source give for `NC(=O)[C@@H]1CC[C@@H]2CN1C(=O)N2OS(=O)(=O)O` here?
Answer: 50%

Question: Which IC50 [1] does the source give for `O=C(O)c1cccc(-c2ccccc2)c1` here?
Answer: 260 µM

Question: What about the Kd [2] of the same molecule?
Answer: 370 µM

B1: Beta-lactamase OXA-48 (Klebsiella pneumoniae), Q6XEC0 (protein)
chain: MRVLALSAVFLVASIIGMPAVAKEWQENKSWNAHFTEHKSQGVVVLWNENKQQGFTNNLKRANQAFLPASTFKIPNSLIALDLGVVKDEHQVFKWDGQTRDIATWNRDHNLITAMKYSVVPVYQEFARQIGEARMSKMLHAFDYGNEDISGNVDSFWLDGGIRISATEQISFLRKLYHNKLHVSERSQRIVKQAMLTEANGDYIIRAKTGYSTRIEPKIGWWVGWVELDDNVWFFAMNMDMPTSDGLGLRQAITKEVLKQEKIIP
Question: Which results are given for B1?
Answer: Km [7]: 150 µM; kcat [7]: 2300 s⁻¹; kcat/Km [8]: 5.7 ×10⁵ /M/s; kcat/Km [9]: 3.7 ×10⁶ /M/s; kcat/Km [10]: 1.7 ×10⁷ /M/s; kcat/Km [11]: 2.8 ×10⁴ /M/s; kcat/Km [12]: 9.8 ×10⁴ /M/s; kcat/Km [13]: 1.1 ×10⁷ /M/s; kcat/Km [14]: 3 ×10⁴ /M/s; Km [15]: 7.9 µM; kcat [15]: 4.5 s⁻¹; Km [16]: 150 µM; kcat [16]: 560 s⁻¹; Km [17]: 90 µM; kcat [17]: 1500 s⁻¹; Km [18]: 24 µM; kcat [18]: 0.66 s⁻¹; Km [19]: 1 µM; kcat [19]: 0.098 s⁻¹; Km [20]: 700 µM; kcat [20]: 8000 s⁻¹; Km [21]: 300 µM; kcat [21]: 9 s⁻¹; kcat/Km [22]: 1.5 ×10⁷ /M/s
